# HCV core dimer: inhibitors of HCV core protein dimerization, primary screen, biochemical, TR-FRET, high-throughput | actives 0.33% (n = 300,000) | AID 1899, 2009 | TR-FRET GST/Flag-core106 dimerization, 1536-well | inhibition, % at 5 µM;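 active means inhibition above the mean of all tested compounds plus 3 SD, set per screening campaign, cut at about 45% in these data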
#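 test system = GST/Flag-tagged HCV core106 proteins | probe or stimulus = Eu donor and XL665 acceptor anti-tag antibodies | times = compound-protein-antibody incubation 4 h at 22.5 °C | signal = TR-FRET, excitation 340 nm, emission 617 and 671 nm | measure = percent inhibition of core106 dimerization signal | controls = wells lacking GST-core106 and wells with excess unlabelled core106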
# rCAG RNA binder: binders of r(CAG) RNA repeats, primary screen, biochemical, fluorescence; r(CAG) RNA repeat, TO-PRO-1 dye displacement fluorescence; actives 1.3% (n = 370,000); inhibition, % at 3 µM;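 active means inhibition above the plate cutoff, the mean of all test compounds on that plate plus 3 SD, cut at about 35% in these data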;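 further: higher means more dye released from RNA so lower well fluorescence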
# NadD inh: inhibitors of S. aureus NadD, primary screen, biochemical, colorimetric, uHTS. Nicotinate-nucleotide adenylyltransferase NadD (Staphylococcus aureus N315). purified NadD enzyme, colorimetric absorbance read-out. inhibition, % at 20 µM. actives 0.78% (n = 360,000); in the data active means inhibition above about 26%
# ABHD5 PLIN5 PPI: ABHD5-PLIN5 interaction inhibitors, primary screen, cell lysate, split luciferase complementation, luminescence | inhibition, % at 4 µM | Perilipin-5 (Homo sapiens) + 1-acylglycerol-3-phosphate O-acyltransferase ABHD5 (Homo … | Split G. princeps luciferase complementation, 4 h | actives 0.78% (n = 360,000);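 active means inhibition above the mean inhibition across every tested compound plus 3 SD, cut at about 22% in these data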
# Target sequence (Q00G26 whole entry, looked up): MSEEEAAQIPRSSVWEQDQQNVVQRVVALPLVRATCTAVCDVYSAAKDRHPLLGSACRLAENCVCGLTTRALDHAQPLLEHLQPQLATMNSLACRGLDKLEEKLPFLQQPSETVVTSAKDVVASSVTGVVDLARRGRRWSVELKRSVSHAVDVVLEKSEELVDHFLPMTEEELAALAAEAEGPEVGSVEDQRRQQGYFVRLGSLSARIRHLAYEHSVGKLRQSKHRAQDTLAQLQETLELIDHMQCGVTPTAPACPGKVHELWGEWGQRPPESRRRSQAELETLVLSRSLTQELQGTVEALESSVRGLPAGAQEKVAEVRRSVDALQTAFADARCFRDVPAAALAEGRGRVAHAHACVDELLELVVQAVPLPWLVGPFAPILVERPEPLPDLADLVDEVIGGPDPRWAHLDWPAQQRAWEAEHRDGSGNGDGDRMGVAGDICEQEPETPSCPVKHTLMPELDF
# Target sequence (Q8WTS1 whole entry, looked up): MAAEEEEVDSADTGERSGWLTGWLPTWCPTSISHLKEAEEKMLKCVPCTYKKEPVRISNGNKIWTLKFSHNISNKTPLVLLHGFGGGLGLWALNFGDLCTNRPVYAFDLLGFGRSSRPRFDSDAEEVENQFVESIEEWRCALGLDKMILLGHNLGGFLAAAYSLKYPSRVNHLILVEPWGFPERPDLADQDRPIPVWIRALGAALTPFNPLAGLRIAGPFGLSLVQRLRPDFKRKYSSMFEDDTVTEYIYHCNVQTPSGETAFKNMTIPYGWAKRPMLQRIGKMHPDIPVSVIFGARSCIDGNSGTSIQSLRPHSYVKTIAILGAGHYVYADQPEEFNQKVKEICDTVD
# rCAG bind conf: small molecules binding CAG repeat RNA – biochemical, fluorescence, confirmation; shares compounds with rCAG RNA binder; r(CAG) RNA repeat, TO-PRO-1 dye displacement fluorescence; inhibition, % at 3 µM; actives 70% (n = 4,300); AID 652065, 2013;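 active means inhibition above a per-plate cutoff, the mean inhibition of sample wells plus 3 SD, cut at about 35% in these data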;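 further: loss of TO-PRO-1 fluorescence as compound displaces dye from 1x1 AA loop RNA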
# dCAG dye counter: displacement of TO-PRO-1 from CAG DNA duplex, counter-screen for rCAG RNA repeat binder project, biochemical, fluorescence, TO-PRO-1 dye, d(CAG) DNA oligo; shares compounds with rCAG RNA binder; d(CAG) DNA oligo TO-PRO-1 dye displacement; inhibition, % at 3 µM; actives 94% (n = 4,300);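 active means inhibition above its plate's cutoff, the mean test-well inhibition plus 3 SD, cut at about 4.8% in these data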;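 further: hits displace the dye from DNA and so lower well fluorescence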
# Hits are given with their value; - = inactive; . = not tested or not shown. Hits are enriched below; roughly 2.6% of the tested compounds scored in any of these assays.
SMILES,HCV core dimer,rCAG RNA binder,NadD inh,ABHD5 PLIN5 PPI,rCAG bind conf,dCAG dye counter
O=C1N=c2ccc(Br)cc2=C1c1sc(=S)n(NS(=O)(=O)c2ccccc2)c1O,-,81,-,-,80,50
CSc1nnc(N2C(=O)C(O)=C(C(=O)c3ccco3)C2c2ccccc2)s1 (configuration not stated),-,-,-,-,.,.
CCCCOCC1CN(CCCC)S(=O)(=O)c2c(cccc2N(C)S(=O)(=O)c2ccc(C)cc2)O1 (configuration not stated),.,-,.,.,.,.
CCOC(=O)CC[C@@]1(C(=O)OCC)C[C@@H](CC(=O)NCc2ccc(C)o2)C(=O)N2CCCC=C21,.,49,.,.,-,-
COc1ccc([C@H]2CC(=O)C[C@@H](CCn3cc(-c4nccn4C)nn3)O2)cc1,.,-,-,-,.,.
CC(C)(C)N(Cc1cn(Cc2ccccc2)nn1)S(=O)(=O)c1ccccc1Br,.,-,.,.,.,.
COc1ccccc1NS(=O)(=O)c1ccc(NC(=O)c2ccncc2)cc1,-,-,-,-,.,.
Cc1ccc2[nH]c3c(c2c1)CCc1cn[nH]c1-3,-,47,-,-,-,5.0
CCNC(=O)N(C)[C@H]1C[C@H]2c3[nH]c4c(-c5cccc(C)c5)cccc4c3CCN2C(=O)[C@H]1[C@H](C)O,.,-,.,.,.,.
CCc1ccc(NC(=O)C(CC)Sc2nc3ccsc3c(=O)n2CCC(=O)O)cc1 (configuration not stated),-,38,-,-,-,4.4
CC(C)(C)c1ccc(-c2nnc3n2N=C(c2ccc4ccccc4c2)CS3)cc1,.,-,.,.,.,.
O=c1oc(-c2ccccc2NS(=O)(=O)c2ccc3ccccc3c2)nc2ccccc12,-,66,-,-,37,12
Cc1ccc2c(c1)c(CC(=O)Nc1ccc(C)c(F)c1)c(C(=O)O)n2C,-,49,-,-,44,13
COc1cc2c(cc1OC)C(C)N(CCN1C(=O)c3ccccc3C1=O)CC2 (configuration not stated),-,-,-,-,.,.
Oc1nc(Nc2ccc(F)cc2)sc1/C=C1\C=Nc2ccccc21,-,48,-,-,-,14
C=CCNc1cccc2c1S(=O)(=O)N[C@@H](C)CO2,.,-,.,.,.,.
CC(=O)c1sc2nc(CSc3nnnn3-c3ccccc3)[nH]c(=O)c2c1C,74,39,-,-,49,29
COc1ccc(OC)c(Nc2nc(-c3cccs3)cs2)c1,-,-,-,-,.,.
CCc1nc(SCC(=O)Nc2cc(C)ccc2OC)c2c(C)c(C)sc2n1,-,35,-,-,-,-
COc1ccc(Cl)cc1NC(=S)N(Cc1ccc(C(=O)O)cc1)Cc1ccc(OC)c(OC)c1,-,50,-,-,48,15
CC1(C)CC(=O)C2=C(C1)c1c(ccc3ccccc13)NC2c1cc([N+](=O)[O-])cc([N+](=O)[O-])c1O (configuration not stated),-,93,-,-,89,64
Cc1cc(=O)[nH]c(SCC(=O)Nc2nc(-c3ccccc3)cs2)n1,-,36,-,-,-,9.5
Cc1cc(Cl)ccc1Oc1ccccc1C(=O)CC#N,-,38,-,-,-,7.6
O=C(N/N=C/c1cn(Cc2cccc(F)c2)c2ccccc12)c1cc(O)cc(O)c1,.,50,-,-,52,29
C=C(C)Cn1c2ccc(NC(=O)NCCc3cccs3)cc2c(=O)n1C,.,-,-,-,.,.
Cc1ccc(S(=O)(=O)c2c(N)n(CCCO)c3nc4ccccc4nc23)cc1,-,-,-,-,.,.
CCOc1cccc2sc(N(CCCN(C)C)C(=O)c3ccc(S(=O)(=O)N(C)Cc4ccccc4)cc3)nc12,-,-,-,-,.,.
CN(C)c1cccc(C(=O)Nc2nnc(Cc3ccccc3)s2)c1,-,-,-,-,.,.
CCOc1cc(CC(=O)N[C@@H](CC(C)C)c2ccccc2N2CCCCC2)ccc1C(=O)O,-,47,-,-,36,9.8
